In ChEMBL document CHEMBL1154444, “2,3,5-Substituted tetrahydrofurans: COX-2 inhibitory activities of 5-hydroxymethyl-/carboxyl-2,3-diaryl-tetrahydro-furan-3-ols” (Eur J Med Chem, 2008):

Assays:
[1] = target: Prostaglandin G/H synthase 2 (Ovis aries) (UniProt P79208)
[2] = target: Prostaglandin G/H synthase 1 (Ovis aries) (UniProt P05979); details: at 1 µM
[3] = target: Prostaglandin G/H synthase 2 (Ovis aries) (UniProt P79208); details: at 10 µM
[4] = target: Prostaglandin G/H synthase 1 (Ovis aries) (UniProt P05979)
[5] = tested on: SN12C; assay: Anticancer activity against human SN12C cells at 10 uM; assay type: functional
How it was run: (§1)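 Tested at NIH in the standard 59-human-tumor-cell-line panel, at five concentrations from 10^-4 to 10^-8 M. Read-out is percent growth inhibition of the named cell line at 10^-5 M.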

[6] = Selectivity ratio of IC50 for COX1 to IC50 for COX2
How it was run: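 Ovine COX-1 and COX-2 inhibitor screening kit. Reaction started with arachidonic acid and quenched with 1 M HCl. PGH2 reduced to PGF2α by SnCl2, then quantified by prostaglandin antiserum immunoassay read at 405 nm. Heat-inactivated enzymes (boiling water, 3 min) served as background. Compounds tested in duplicate. Selectivity taken as IC50(COX-1)/IC50(COX-2).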

[7] = target: Prostaglandin G/H synthase 2 (Ovis aries) (UniProt P79208); details: at 1 µM
[8] = Partition coefficient, log P of the compound; assay type: physicochemical; details: octanol/water
How it was run: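 Calculated rather than measured, as one of several physico-chemical descriptors used in quantitative structure–activity correlation with COX-2 inhibition.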

[9] = tested on: PC-3; assay: Anticancer activity against human PC3 cells; assay type: functional
[10] = tested on: NCI-H522; assay: Anticancer activity against human NCI-H522 cells at 10 uM; assay type: functional
How it was run: as §1

[11] = tested on: PC-3; assay: Anticancer activity against human PC3 cells at 1 uM; assay type: functional

Sequence of Prostaglandin G/H synthase 2 (Ovis aries) (P79208 whole entry, looked up): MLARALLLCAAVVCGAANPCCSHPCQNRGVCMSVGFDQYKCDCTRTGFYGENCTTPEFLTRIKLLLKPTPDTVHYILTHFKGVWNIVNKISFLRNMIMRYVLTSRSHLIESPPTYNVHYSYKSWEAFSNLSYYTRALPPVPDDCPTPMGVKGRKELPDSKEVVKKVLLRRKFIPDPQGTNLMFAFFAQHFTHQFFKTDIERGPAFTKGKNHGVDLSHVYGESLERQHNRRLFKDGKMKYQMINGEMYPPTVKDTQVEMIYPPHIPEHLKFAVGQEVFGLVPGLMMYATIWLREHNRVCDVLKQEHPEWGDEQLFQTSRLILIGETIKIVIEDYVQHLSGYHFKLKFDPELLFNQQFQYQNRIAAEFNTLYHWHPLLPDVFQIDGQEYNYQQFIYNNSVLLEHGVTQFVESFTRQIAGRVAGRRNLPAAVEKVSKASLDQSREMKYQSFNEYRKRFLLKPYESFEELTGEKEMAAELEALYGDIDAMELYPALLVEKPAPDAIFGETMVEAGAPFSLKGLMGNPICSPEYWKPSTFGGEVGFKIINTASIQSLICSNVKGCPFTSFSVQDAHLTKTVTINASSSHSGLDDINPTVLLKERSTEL
Sequence of Prostaglandin G/H synthase 1 (Ovis aries) (P05979 whole entry, looked up): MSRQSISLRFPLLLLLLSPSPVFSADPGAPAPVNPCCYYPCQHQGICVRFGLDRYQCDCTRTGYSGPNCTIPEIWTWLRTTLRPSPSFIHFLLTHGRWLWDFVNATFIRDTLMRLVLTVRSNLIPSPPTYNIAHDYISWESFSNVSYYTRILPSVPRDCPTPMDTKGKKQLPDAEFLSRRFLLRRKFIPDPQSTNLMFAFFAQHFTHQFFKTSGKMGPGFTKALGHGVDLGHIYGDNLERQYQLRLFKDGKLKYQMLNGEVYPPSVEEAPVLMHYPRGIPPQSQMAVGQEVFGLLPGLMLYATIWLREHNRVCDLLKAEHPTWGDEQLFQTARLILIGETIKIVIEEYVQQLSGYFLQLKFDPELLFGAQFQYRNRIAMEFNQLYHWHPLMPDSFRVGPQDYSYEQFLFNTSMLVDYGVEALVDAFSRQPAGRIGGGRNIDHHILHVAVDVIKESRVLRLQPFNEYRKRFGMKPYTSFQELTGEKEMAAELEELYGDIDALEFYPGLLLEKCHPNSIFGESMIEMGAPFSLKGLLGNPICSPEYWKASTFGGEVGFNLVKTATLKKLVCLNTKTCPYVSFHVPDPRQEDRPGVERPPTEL

SMILES | IC50 [1] | inhibition [2] | inhibition [3] | IC50 [4] | Ratio IC50 [6] | inhibition [7] | logP [8] | GI50 [9] | inhibition at 10 µM [5] | inhibition at 10 µM [10] | inhibition at 1 µM [11]
O=C(O)[C@H]1C[C@](O)(c2ccc(F)cc2)[C@@H](c2ccc(F)cc2)O1 (relative stereo) | 3.2 µM | 30% | 90% | > 10 µM | > 3.1 | 37% | 2.89 | – | 60% | – | –
O=C(O)[C@H]1C[C@](O)(c2ccc(Cl)cc2)[C@@H](c2ccc(Cl)cc2)O1 (relative stereo) | 3.8 µM | 55% | 94% | < 10 µM | < 2.6 | 30% | 3.65 | – | – | – | –
CS(=O)(=O)c1ccc([C@H]2O[C@@H](CO)C[C@]2(O)c2ccc(S(C)(=O)=O)cc2)cc1 | 6.5 µM | 55% | 57% | < 10 µM | < 1.5 | 40% | 0.792 | 100 µM | – | – | –
O=C(O)[C@H]1C[C@](O)(c2ccccc2Cl)[C@@H](c2ccccc2Cl)O1 (relative stereo) | 3.5 µM | 34% | 82% | > 10 µM | > 2.8 | 37% | 3.65 | – | – | 72% | –
CS(=O)(=O)c1ccc(C2=C(c3ccccc3)C(=O)OC2)cc1 [ROFECOXIB] | – | – | – | – | – | – | – | – | – | – | 15%
OC[C@H]1C[C@](O)(c2ccccc2)[C@@H](c2ccccc2)O1 | 5.1 µM | 2.8% | 77% | > 10 µM | > 1.96 | 28% | 2.5 | – | – | – | –
Cc1ccc(-c2cc(C(F)(F)F)nn2-c2ccc(S(N)(=O)=O)cc2)cc1 [CELECOXIB] | – | – | – | – | – | – | – | 47 µM | – | – | –

Further lines, with some results ahead:

IC50 [1] | inhibition [2] | inhibition [3] | IC50 [4] | Ratio IC50 [6] | inhibition [7] | logP [8] | GI50 [9] | SMILES | inhibition at 10 µM [5] | inhibition at 10 µM [10] | inhibition at 1 µM [11]
< 1 µM | 73% | 68% | < 10 µM | – | 67% | 3.54 | 22 µM | OC[C@H]1C[C@](O)(c2ccccc2Cl)[C@@H](c2ccccc2Cl)O1 | – | – | –
< 1 µM | 22% | 82% | > 10 µM | > 10 | 88% | 2.78 | 95 µM | OC[C@H]1C[C@](O)(c2ccc(F)cc2)[C@@H](c2ccc(F)cc2)O1 | – | – | –
< 1 µM | 22% | 67% | > 10 µM | > 10 | 65% | 2 | 93.3 µM | COc1ccc([C@H]2O[C@@H](CO)C[C@]2(O)c2ccc(OC)cc2)cc1 | – | – | –
3 µM | 56% | 68% | < 10 µM | < 3.3 | 43% | 3.54 | 19.9 µM | OC[C@H]1C[C@](O)(c2ccc(Cl)cc2)[C@@H](c2ccc(Cl)cc2)O1 | – | – | –
< 1 µM | -1.15% | 69% | > 10 µM | > 10 | 68% | 2.61 | – | O=C(O)[C@H]1C[C@](O)(c2ccccc2)[C@@H](c2ccccc2)O1 (relative stereo) | – | – | –
